Laboratory results from ChEMBL document CHEMBL1134644 (J Med Chem, 2001).

Key:
Adenosine receptor A1 = molecular target: T1, Adenosine receptor A1 (Rattus norvegicus, UniProt P25099); assay: Binding affinity at rat brain Adenosine A1 receptor
T1 sequence (P25099 whole entry): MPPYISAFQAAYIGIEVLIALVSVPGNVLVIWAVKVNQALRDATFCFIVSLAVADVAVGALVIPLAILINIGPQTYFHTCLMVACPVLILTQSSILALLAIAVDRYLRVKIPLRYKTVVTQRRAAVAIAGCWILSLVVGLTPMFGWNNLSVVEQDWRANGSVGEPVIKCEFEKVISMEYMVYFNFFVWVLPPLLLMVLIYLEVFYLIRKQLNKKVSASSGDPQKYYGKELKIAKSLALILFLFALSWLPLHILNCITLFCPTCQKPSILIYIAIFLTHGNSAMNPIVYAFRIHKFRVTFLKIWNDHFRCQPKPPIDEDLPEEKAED
In short: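 Rat cerebral cortex membranes labelled with [3H]R-PIA. Adenosine deaminase 3 units/mL present during membrane preparation, during a 30 min preincubation at 30 °C and during incubation. Filtration on GF/B filters. At least five competitor concentrations spanning 3 log units. […] Three independent experiments in duplicate.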

Adenosine receptor A3 [1] = molecular target: T2, Adenosine receptor A3 (Rattus norvegicus, UniProt P28647); assay: Binding affinity at rat adenosine A3 receptor in CHO cells; type: cell-based
T2 sequence (P28647 whole entry): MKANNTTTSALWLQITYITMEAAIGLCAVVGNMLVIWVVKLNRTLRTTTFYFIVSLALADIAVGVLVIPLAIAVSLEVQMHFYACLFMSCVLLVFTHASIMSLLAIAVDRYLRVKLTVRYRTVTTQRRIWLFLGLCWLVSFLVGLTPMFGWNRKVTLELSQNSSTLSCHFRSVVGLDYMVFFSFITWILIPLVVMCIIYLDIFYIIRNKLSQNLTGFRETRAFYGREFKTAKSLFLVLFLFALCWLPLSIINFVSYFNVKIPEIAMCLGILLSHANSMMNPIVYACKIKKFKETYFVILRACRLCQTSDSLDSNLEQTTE

Adenosine receptor A3 [2] = molecular target: T3, Adenosine receptor A3 (Homo sapiens, UniProt P0DMS8); assay: Binding affinity at wild-type Adenosine A3 receptor expressed in COS-7 cells; type: cell-based
T3 sequence (P0DMS8 whole entry): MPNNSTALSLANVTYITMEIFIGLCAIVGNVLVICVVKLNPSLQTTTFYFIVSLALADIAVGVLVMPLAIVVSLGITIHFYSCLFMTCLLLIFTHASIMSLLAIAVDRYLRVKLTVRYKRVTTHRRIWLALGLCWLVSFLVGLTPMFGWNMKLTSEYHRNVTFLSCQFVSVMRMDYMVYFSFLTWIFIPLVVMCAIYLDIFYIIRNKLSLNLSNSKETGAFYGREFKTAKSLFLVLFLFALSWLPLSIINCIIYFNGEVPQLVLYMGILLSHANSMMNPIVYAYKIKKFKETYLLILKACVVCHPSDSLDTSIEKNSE

Adenosine receptor A3 [3] = molecular target: Adenosine receptor A3 (Homo sapiens, UniProt P0DMS8, H272E); assay: Binding affinity at Mutant (H272E) human adenosine A3 receptor expressed in COS-7 cells; type: cell-based
Adenosine receptor A3 [4] = molecular target: T2, Adenosine receptor A3; assay: Binding affinity at rat adenosine A3 receptor in RBL-2H3 cells; type: cell-based
In short: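 Rat A3 receptors endogenously expressed in RBL-2H3 cells; displacement of [125I]AB-MECA at 1 nM in 50 mM Tris, 10 mM Mg2+, 1 mM EDTA, pH 8.0. Nonspecific binding defined with 100 μM R-PIA. Filtration on GF/B filters. At least five competitor concentrations. IC50 by nonlinear regression, converted to Ki by Cheng–Prusoff (Kd 1.46 nM). Three independent experiments in duplicate.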

Sequence of Adenosine receptor A3 (Homo sapiens, UniProt P0DMS8, H272E) (P0DMS8 whole entry H272E): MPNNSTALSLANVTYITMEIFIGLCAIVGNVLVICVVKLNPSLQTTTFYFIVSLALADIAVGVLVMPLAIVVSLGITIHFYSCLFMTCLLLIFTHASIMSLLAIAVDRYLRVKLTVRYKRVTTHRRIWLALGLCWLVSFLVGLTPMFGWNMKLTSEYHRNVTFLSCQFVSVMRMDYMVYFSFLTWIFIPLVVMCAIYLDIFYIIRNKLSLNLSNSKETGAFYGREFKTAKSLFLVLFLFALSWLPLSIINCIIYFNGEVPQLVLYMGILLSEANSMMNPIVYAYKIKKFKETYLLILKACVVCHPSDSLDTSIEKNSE

Row | Compound | Ki (Adenosine receptor A1) [µM] | Ki (Adenosine receptor A3 [1]) [µM] | Ki (Adenosine receptor A3 [2]) [µM] | Ki (Adenosine receptor A3 [3]) [µM] | Ki (Adenosine receptor A3 [4]) [µM]
1 | NCCNC(=O)[C@H]1O[C@@H](n2cnc3c(N)ncnc32)[C@H](O)[C@@H]1O | > 10 | 14.7 |  |  | 
2 | N[C@H]1[C@@H](O)[C@H](n2cnc3c(NCc4cccc(I)c4)ncnc32)O[C@@H]1CO | 8.1 |  | 0.87 | 0.32 | 
3 | N[C@@H]1[C@@H](O)[C@H](n2cnc3c(NC4CCCC4)ncnc32)O[C@@H]1CO | > 10 |  | 0.00054 | 0.00019 | > 10
4 | Nc1ncnc2c1ncn2[C@@H]1O[C@H](CO)[C@@H](O)[C@H]1N | > 10 |  | 1000 | 0.301 | > 10
5 | Nc1nc(Cl)nc2c1ncn2[C@@H]1O[C@H](CO)[C@@H](O)[C@H]1O |  |  | 0.65 | 11.6 | 
6 | NC[C@H]1O[C@@H](n2cnc3c(N)ncnc32)[C@H](O)[C@@H]1O | > 10 |  | 1000 | 0.425 | > 10
7 | Nc1ncnc2c1ncn2[C@@H]1O[C@H](CO)[C@@H](N)[C@H]1O | > 10 |  | 0.442 | 0.075 | 84
8 | N=C(N)N[C@H]1[C@@H](O)[C@H](n2cnc3c(N)ncnc32)O[C@@H]1CO | > 10 |  | 0.13 | 0.0333 | 
9 | CNC(=O)[C@@H]1C[C@H](N)[C@H](n2cnc3c(NCc4cccc(I)c4)nc(Cl)nc32)O1 | 6.69 | 3.4 | 0.0046 | 0.0023 | 
10 | Nc1nc2ccc(Cl)cc2c2nc(-c3ccco3)nn12 [CGS-15943] |  |  | 0.253 | 3.26 | 
